Source: ChEMBL document CHEMBL4052594, “Discovery of Pyrrolidine-Containing GPR40 Agonists: Stereochemistry Effects a Change in Binding Mode” (J Med Chem, 2017)
Calls of active or inactive are those of the source. The calls are words filed in the database; no cut-off is given here.

What was measured:
[1] = target: T1, PPARgamma (Homo sapiens, UniProt P37231); assay: Transactivation of human Gal4 fused PPARgamma-LBD expressed in HEK293 cells at 4.8 uM after 18 hrs by luciferase reporter gene assay relative to […]; assay type: cell-based; details: HEK293 cells expressing Gal4-fused human PPARgamma-LBD
T1 sequence (P37231 whole entry): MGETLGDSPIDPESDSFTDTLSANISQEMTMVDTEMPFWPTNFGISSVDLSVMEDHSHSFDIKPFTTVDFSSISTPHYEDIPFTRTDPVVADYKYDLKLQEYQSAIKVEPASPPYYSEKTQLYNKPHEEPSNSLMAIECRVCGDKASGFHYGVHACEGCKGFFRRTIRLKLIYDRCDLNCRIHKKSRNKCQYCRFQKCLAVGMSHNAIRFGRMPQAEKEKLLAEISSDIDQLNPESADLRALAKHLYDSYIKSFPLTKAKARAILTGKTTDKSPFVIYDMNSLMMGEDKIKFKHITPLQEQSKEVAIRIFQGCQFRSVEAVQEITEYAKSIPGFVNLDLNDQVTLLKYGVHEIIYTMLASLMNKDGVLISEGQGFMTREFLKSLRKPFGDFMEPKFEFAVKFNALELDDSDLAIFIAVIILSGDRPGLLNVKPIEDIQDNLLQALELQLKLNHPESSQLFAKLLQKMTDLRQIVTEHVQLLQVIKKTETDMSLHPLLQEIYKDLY

[2] = target: T2, Free fatty acid receptor 1 (Mus musculus, UniProt Q76JU9); assay: Agonist activity at mouse GPR40 expressed in CHO-A12 cells assessed as increase in intracellular calcium flux measured for 100 secs by FLIPR assay; assay type: functional, cell-based
T2 sequence (Q76JU9 whole entry, the tested form may be a part): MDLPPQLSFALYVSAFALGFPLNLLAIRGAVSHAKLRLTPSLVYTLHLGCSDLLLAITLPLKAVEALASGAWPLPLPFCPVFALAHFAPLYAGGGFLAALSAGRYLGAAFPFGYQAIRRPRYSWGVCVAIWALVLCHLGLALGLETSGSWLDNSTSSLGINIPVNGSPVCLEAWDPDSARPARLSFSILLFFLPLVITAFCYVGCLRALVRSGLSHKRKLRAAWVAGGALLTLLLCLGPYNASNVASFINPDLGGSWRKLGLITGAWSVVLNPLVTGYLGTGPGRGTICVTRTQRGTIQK

[3] = target: T3, Peroxisome proliferator-activated receptor gamma (Homo sapiens, UniProt P37231); assay: Transactivation of human Gal4 fused PPARgamma-LBD expressed in HEK293 cells after 18 hrs by luciferase reporter gene assay; assay type: cell-based
T3 sequence (P37231 whole entry): T1 sequence (P37231 whole entry)
Outline: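 Gal4 gene reporter transactivation assay for PPARγ; EC50 and Ymax reported.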

[4] = target: Free fatty acid receptor 1 (Mus musculus) (UniProt Q76JU9); assay: Intrinsic activity at mouse GPR40 expressed in CHO-A12 cells assessed as increase in intracellular calcium flux at 8.3 uM measured for 100 secs by FLIPR assay […]; assay type: functional, cell-based
Chain of Free fatty acid receptor 1 (Mus musculus) (Q76JU9 whole entry): as the sequence (Q76JU9 whole entry, the tested form may be a part) above

[5] = target: T4, Free fatty acid receptor 1 (Homo sapiens, UniProt O14842); assay: Agonist activity at human GPR40 expressed in CHO-A12 cells assessed as increase in intracellular calcium flux measured for 100 secs by FLIPR assay; assay type: functional, cell-based
T4 sequence (O14842 whole entry): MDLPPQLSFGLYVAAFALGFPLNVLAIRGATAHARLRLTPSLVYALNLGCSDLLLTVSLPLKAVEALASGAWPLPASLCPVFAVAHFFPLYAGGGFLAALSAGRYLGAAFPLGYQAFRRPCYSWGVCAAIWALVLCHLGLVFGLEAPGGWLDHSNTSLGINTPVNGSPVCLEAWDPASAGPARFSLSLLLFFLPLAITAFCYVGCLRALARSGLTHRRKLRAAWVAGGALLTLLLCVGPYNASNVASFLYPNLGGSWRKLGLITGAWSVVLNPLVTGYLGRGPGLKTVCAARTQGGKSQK

[6] = target: T4, Free fatty acid receptor 1; assay: Binding affinity to human GPR40 expressed in HEK293 cell membranes after 1 hr by radioligand displacement based scintillation counting method
Outline: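 Binding of human GPR40 measured as Ki against a radioligand. Mean of at least two runs. Displacement of the label appears as a negative slope and potentiation as a positive one.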

[7] = target: T4, Free fatty acid receptor 1; assay: Potentiation of DHA-induced agonist activity at human GPR40 inducibly expressed in HEK293 cells assessed as increase in intracellular calcium flux at 10 nM measured for 100 secs by FLIPR assay; assay type: functional, cell-based
Outline: (§1)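 Ca2+ FLIPR concentration-response to DHA in inducible hGPR40 cells, alone or with fixed added test compound (3 nM or 10 nM); curve shift assessed.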

[8] = target: T4, Free fatty acid receptor 1; assay: Intrinsic activity at human GPR40 transfected in HEK293 cells assessed as induction of cAMP accumulation at 16.7 uM incubated for 30 to 45 mins by HTRF assay relative to […]; assay type: functional, cell-based
[9] = target: T2, Free fatty acid receptor 1; assay: Agonist activity at GPR40 in mouse STC1 cells assessed as induction of GLP-1 secretion measured after 1 hr by HTRF assay; assay type: cell-based
[10] = tested on: Mus musculus; assay: Antidiabetic activity in C57BL/6J mouse assessed as change in plasma glucose AUC (0 to 120 mins) at 1 mg/kg, po administered 1 hr prior to glucose challenge by oral glucose tolerance test; assay type: functional
Outline: (§2)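 C57BL/6J mice dosed orally at 0.3 or 1 mg/kg 1 h before an oral glucose bolus. Plasma glucose sampled at -60, -20, 0, 20, 40, 60 and 120 min; glucose AUC0-120 expressed relative to vehicle.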

[11] = target: T4, Free fatty acid receptor 1; assay: Potentiation of DHA-induced agonist activity at human GPR40 inducibly expressed in HEK293 cells assessed as increase in intracellular calcium flux at agonism EC50 measured for 100 secs by FLIPR assay; assay type: functional, cell-based
[12] = target: T4, Free fatty acid receptor 1; assay: Agonist activity at human GPR40 transfected in HEK293 cells assessed as induction of cAMP accumulation incubated for 30 to 45 mins by HTRF assay; assay type: functional, cell-based
[13] = Antagonist activity at sodium channel (unknown origin); details: human
[14] = target: T5, Nuclear receptor subfamily 1 group I member 2 (Homo sapiens, UniProt O75469); assay: Antagonist activity at PXR (unknown origin); assay type: ADME
T5 sequence (O75469 whole entry): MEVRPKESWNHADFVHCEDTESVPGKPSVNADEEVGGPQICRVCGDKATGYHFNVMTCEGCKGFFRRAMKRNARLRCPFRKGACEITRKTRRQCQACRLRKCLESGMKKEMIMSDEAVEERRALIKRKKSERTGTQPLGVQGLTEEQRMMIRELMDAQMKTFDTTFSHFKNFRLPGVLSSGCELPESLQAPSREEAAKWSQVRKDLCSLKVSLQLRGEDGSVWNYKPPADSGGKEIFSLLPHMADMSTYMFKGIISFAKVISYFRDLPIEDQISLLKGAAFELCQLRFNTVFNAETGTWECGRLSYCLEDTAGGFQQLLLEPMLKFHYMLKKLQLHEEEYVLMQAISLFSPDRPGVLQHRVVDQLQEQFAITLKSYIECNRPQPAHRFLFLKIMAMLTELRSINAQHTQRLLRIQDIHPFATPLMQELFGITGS

[15] = Half life in cynomolgus monkey liver microsomes; assay type: ADME, Macaca fascicularis, microsome
[16] = Fraction unbound in human plasma; assay type: ADME, cell-free
[17] = tested on: Rattus norvegicus; assay: Toxicity in rat assessed as induction of hyperactivity at 80 mg/kg administered as single dose; assay type: organism-based; details: in vivo
Outline: (§3)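 Male rats fitted with telemetry received a single 80 mg/kg dose. Heart rate and blood pressure recorded by telemetry; locomotor activity monitored.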

[18] = Half life in human liver microsomes; assay type: ADME, microsome
[19] = Oral bioavailability in C57BL6 mouse at 0.5 mg/kg; assay type: ADME, organism-based; details: in vivo
[20] = tested on: Rattus norvegicus; assay: Toxicity in rat assessed as effect on mean arterial blood pressure at 80 mg/kg administered as single dose; assay type: organism-based; details: in vivo; outline: as §3
[21] = Terminal half life in CD-1 mouse at 0.2 mg/kg, iv by LC-MS/MS analysis; assay type: ADME, organism-based; details: in vivo, read-out: beta t1/2 (converted)
[22] = target: Cytochrome P450 3A4 (Homo sapiens, UniProt P08684); assay: Inhibition of CYP3A4 (unknown origin); assay type: ADME
Chain of Cytochrome P450 3A4 (P08684 whole entry): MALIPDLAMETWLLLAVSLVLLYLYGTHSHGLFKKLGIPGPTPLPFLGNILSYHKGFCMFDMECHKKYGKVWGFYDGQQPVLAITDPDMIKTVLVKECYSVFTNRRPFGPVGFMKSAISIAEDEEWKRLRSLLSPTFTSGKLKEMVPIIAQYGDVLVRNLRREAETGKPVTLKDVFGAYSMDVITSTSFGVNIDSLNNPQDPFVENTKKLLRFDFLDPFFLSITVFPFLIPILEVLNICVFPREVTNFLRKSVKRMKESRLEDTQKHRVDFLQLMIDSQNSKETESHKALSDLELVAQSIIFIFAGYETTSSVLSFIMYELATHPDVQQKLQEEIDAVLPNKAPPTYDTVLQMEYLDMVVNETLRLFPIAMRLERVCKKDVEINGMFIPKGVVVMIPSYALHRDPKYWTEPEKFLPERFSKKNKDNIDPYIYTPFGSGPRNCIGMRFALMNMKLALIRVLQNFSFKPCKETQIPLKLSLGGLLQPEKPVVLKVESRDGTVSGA

[23] = target: Free fatty acid receptor 1 (Mus musculus) (UniProt Q76JU9); assay: Agonist activity at GPR40 in C57BL/6J mouse primary pancreatic islets assessed as increase in glucose-stimulated insulin secretion after 1 hr by ELISA
Outline: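 Primary islets isolated from mice; insulin secretion measured across 0.016-2.0 µM compound to assess glucose-stimulated insulin secretion.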

[24] = target: T6, Peroxisome proliferator-activated receptor gamma (Mus musculus, UniProt P37238); assay: Agonist activity at PPARgamma in mouse 3T3L1 cells assessed as increase in insulin induced adipocyte differentiation by measuring free glycerol levels at 3 uM; assay type: cell-based
T6 sequence (P37238 whole entry): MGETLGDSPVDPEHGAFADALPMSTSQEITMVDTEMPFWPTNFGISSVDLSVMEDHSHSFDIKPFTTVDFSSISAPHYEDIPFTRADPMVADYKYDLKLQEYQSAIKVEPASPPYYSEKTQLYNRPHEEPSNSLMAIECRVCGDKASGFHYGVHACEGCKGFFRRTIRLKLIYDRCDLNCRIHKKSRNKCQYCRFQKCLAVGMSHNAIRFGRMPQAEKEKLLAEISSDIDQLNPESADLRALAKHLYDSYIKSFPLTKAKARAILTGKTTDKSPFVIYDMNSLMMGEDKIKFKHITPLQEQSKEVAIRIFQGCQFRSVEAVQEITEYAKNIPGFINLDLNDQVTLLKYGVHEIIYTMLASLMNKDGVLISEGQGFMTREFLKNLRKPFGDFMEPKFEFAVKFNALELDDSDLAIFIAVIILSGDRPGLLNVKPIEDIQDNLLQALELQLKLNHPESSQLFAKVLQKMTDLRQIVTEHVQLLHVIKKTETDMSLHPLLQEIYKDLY
Outline: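 3T3L1 cells incubated with compound at 3 µM; free glycerol levels measured as a marker of PPARγ-mediated adipocyte differentiation.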

[25] = Fraction unbound in mouse plasma; assay type: ADME, cell-free
[26] = target: T4, Free fatty acid receptor 1; assay: Potentiation of DHA-induced agonist activity at human GPR40 inducibly expressed in HEK293 cells assessed as increase in intracellular calcium flux at 3 nM measured for 100 secs by FLIPR assay; assay type: functional, cell-based; outline: as §1
[27] = Half life in mouse liver microsomes; assay type: ADME, microsome
[28] = Clearance in CD-1 mouse at 0.2 mg/kg, iv by LC-MS/MS analysis; assay type: ADME, organism-based; details: in vivo
[29] = tested on: Mus musculus; assay: Decrease in blood glucose level in C57BL/6J mouse at 0.3 mg/kg, po administered 1 hr prior to glucose challenge measured up to 120 mins by oral glucose tolerance test; assay type: functional, organism-based; outline: as §2
[30] = target: T3, Peroxisome proliferator-activated receptor gamma; assay: Binding affinity to PPARgamma (unknown origin); assay type: ADME
[31] = tested on: Rattus norvegicus; assay: Toxicity in rat assessed as effect on heart rate at 80 mg/kg administered as single dose; assay type: organism-based; details: in vivo; outline: as §3
[32] = Volume of distribution at steady state in CD-1 mouse at 0.2 mg/kg, iv by LC-MS/MS analysis; assay type: ADME, organism-based; details: in vivo, read-out: Vdss

| SMILES | Emax at 18 h, 4.8 µM [1] | EC50 [2] | EC50 [3] | Intrinsic activity [4] | EC50 [5] | Ki [6] | Intrinsic activity [8] | EC50 [9] | Activity [10] | EC50 [12] | further results |
| --- | --- | --- | --- | --- | --- | --- | --- | --- | --- | --- | --- |
| Cc1ccccc1Oc1ccc(N2CCC[C@H]2CC(=O)O)cc1 | 27% | 5600 nM | 32000 nM | 69% | 74 nM | 4400 nM | – | – | – | – | – |
| COc1ccc(F)c(-c2ccc(Cc3ccc(N4C[C@@H](C(F)(F)F)C[C@H]4CC(=O)O)cc3)c(C)c2)c1 | – | 2400 nM | – | 46% | 490 nM | 45 nM | 28% | 3200 nM | inactive | 2400 nM | Activity [7]: inactive; Activity [11]: inactive |
| O=C(O)C[C@@H]1CCCN1c1ccc(OCc2ccc(Cl)cc2Cl)cc1 | 54% | 4500 nM | 17000 nM | 54 to 66% | 340 nM | 890 nM | – | – | – | – | INH [13]: 4 µM; inhibition (INH) [14]: Active |
| COc1ccc(F)c(-c2ccc(Cc3ccc(N4C[C@H](C(F)(F)F)C[C@@H]4CC(=O)O)cc3)c(C)c2)c1 | 40% | 54 nM | 4400 nM | 210% | 110 nM | – | 140% | 330 nM | 39% | 210 nM | half-life [15]: > 2 h; fraction unbound [16]: 0.001; Activity [17]: Toxic; half-life [18]: > 2 h; bioavailability [19]: 83%; Activity [20]: Non-Toxic; half-life [21]: 7 h; IC50 [22]: 1700 nM; Activity [23]: Dose-dependent effect; Activity [24]: Active; fraction unbound [25]: 0.011; Activity [26]: Active; half-life [27]: > 2 h; clearance [28]: 0.2 mL/min/kg; Activity [29]: inactive; Activity [30]: 1.6 µM; Activity [31]: Non-Toxic; Vd [32]: 0.1 L/kg |
